Measured values taken from ChEMBL document CHEMBL4334447, “Discovery of 4-Aminoquinoline-3-carboxamide Derivatives as Potent Reversible Bruton's Tyrosine Kinase Inhibitors for the Treatment of Rheumatoid Arthritis” (J Med Chem, 2019).
pEC50, pIC50: −log10 of the molar value. The source made the active and inactive calls. The rule behind the calls is not given here.

How the values were obtained:
[1] = Volume of distribution in Sprague-Dawley rat at 2 mg/kg, iv or 5 mg/kg, po by LC-MS/MS analysis; format: ADME, organism-based; conditions: in vivo
Summary of the method: (§1)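 Male Sprague-Dawley rats (187-205 g, n=6 per route). IV group: 2 mg/kg by tail vein in 10% DMSO/90% PEG400, fed animals. Oral group: 5 mg/kg as a 0.5% methylcellulose suspension, fasted animals. Jugular cannula blood taken pre-dose and from 0.033 h (iv only) to 24 h. Plasma stored at -20 °C and analysed by LC-MS/MS.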

[2] = Stability in Beagle dog plasma assessed as parent compound remaining at 1 uM measured after 2 hrs by LC-MS/MS analysis; format: ADME, cell-free, Canis lupus familiaris; conditions: read-out: Stability
Summary of the method: (§2)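 Compound at 1 µM initial concentration incubated 2 h at 37 °C in plasma. Quenched with 10 volumes of methanol containing internal standard, then centrifuged. Supernatant diluted with an equal volume of water and analysed by LC-MS/MS. Read-out is % parent remaining. Mean of three separate assays run in triplicate.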

[3] = target: T1, Tyrosine-protein kinase Tec (Homo sapiens, UniProt P42680); assay: Inhibition of recombinant human N-terminal GST-fused TEC catalytic domain (359 to 631 residues) expressed in baculovirus expression system using biotin-labelled STK/TK as substrate measured after 1 hr by HTRF assay
T1 sequence (P42680 whole entry): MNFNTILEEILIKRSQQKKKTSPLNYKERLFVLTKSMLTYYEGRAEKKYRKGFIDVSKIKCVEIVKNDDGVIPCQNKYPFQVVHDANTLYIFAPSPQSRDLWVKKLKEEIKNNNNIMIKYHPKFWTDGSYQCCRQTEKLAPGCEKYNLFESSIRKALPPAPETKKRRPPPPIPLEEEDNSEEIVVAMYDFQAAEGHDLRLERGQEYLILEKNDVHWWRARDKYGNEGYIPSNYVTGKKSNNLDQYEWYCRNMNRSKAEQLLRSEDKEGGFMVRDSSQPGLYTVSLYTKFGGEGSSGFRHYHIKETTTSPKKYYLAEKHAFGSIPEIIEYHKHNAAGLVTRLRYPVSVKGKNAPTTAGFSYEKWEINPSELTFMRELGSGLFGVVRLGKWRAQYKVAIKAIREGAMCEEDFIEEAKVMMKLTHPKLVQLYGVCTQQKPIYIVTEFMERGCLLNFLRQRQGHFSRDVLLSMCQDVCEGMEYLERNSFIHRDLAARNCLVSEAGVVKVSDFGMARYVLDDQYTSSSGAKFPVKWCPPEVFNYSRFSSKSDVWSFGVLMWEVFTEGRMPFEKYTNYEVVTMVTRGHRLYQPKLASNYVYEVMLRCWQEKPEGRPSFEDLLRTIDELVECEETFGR
Summary of the method: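 HTRF KinEase format: TEC kinase and substrate mixed with serial compound concentrations at rt, then ATP added to start. Stopped after 1 h with EDTA detection solution containing europium anti-phosphotyrosine antibody and streptavidin-XL665. Read after a further 1 h at rt. Mean of ≥3 assays in triplicate.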

[4] = species on record: Homo sapiens; assay: Selectivity ratio of IC50 for human full-length recombinant FYN to IC50 for inhibition of FAM-labeled peptide binding to full-length human N-terminal GST-tagged BTK (2 to 659 residues) expressed in baculovirus infected Sf21 insect cells
Summary of the method: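 Ratio of kinase IC50 to BTK IC50. BTK measured by off-chip mobility shift: compound preincubated 10 min with BTK in 50 mM HEPES pH 7.5, 0.01% Brij-35, then FAM-labelled peptide and ATP added, 28 °C. Stopped with EDTA buffer; percent conversion fitted for IC50. Each panel kinase assayed in triplicate.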

[5] = Toxicity in complete freund's adjuvant-induced DBA/1 mouse arthritis model assessed as change in body weight at 10 mg/kg, po qd administered starting from 29 day post-CFA challenge and measured on day 29, 33, 36, 40 and 43; format: organism-based; conditions: in vivo, 696 h
Summary of the method: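 CIA in male DBA/1 mice: intradermal bovine type II collagen in CFA on day 0, collagen II in IFA boost on day 20. Randomized on day 29 and given oral doses once daily (n=6 per group) alongside vehicle and naive groups. Body weights recorded over the study days.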

[6] = target: Proto-oncogene tyrosine-protein kinase Src (Homo sapiens, UniProt P12931); assay: Inhibition of recombinant full-length human SRC using KVEKIGEGTYGVVYK as substrate measured after 40 mins in presence of [gamma33P]ATP by scintillation counting analysis
Sequence of Proto-oncogene tyrosine-protein kinase Src (P12931 2-536 limits assumed): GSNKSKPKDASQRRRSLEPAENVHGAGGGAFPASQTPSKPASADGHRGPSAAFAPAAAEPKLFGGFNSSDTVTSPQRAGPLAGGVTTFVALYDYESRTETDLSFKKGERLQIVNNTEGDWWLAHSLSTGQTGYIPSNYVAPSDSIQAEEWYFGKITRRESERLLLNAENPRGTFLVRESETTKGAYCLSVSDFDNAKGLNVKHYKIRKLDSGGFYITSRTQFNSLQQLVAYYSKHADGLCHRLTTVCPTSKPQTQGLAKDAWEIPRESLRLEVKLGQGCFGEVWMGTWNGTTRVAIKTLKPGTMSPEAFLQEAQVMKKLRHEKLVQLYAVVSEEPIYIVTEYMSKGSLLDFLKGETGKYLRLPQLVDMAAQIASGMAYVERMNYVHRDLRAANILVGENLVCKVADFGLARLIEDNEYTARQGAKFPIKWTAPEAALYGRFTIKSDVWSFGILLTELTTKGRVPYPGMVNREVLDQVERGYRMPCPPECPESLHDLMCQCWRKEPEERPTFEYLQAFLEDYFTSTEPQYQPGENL
Summary of the method: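 Started with Mg/ATP at room temperature; 40 min incubation. Stopped with 0.5% phosphoric acid, filtermat-spotted, washed, scintillation counted. Mean of ≥3 assays in triplicate.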

[7] = target: Tyrosine-protein kinase BTK (Homo sapiens, UniProt Q06187, C481S); assay: biochemical
Sequence of Tyrosine-protein kinase BTK (Homo sapiens, UniProt Q06187, C481S) (Q06187 whole entry C481S, the tested form may be a part): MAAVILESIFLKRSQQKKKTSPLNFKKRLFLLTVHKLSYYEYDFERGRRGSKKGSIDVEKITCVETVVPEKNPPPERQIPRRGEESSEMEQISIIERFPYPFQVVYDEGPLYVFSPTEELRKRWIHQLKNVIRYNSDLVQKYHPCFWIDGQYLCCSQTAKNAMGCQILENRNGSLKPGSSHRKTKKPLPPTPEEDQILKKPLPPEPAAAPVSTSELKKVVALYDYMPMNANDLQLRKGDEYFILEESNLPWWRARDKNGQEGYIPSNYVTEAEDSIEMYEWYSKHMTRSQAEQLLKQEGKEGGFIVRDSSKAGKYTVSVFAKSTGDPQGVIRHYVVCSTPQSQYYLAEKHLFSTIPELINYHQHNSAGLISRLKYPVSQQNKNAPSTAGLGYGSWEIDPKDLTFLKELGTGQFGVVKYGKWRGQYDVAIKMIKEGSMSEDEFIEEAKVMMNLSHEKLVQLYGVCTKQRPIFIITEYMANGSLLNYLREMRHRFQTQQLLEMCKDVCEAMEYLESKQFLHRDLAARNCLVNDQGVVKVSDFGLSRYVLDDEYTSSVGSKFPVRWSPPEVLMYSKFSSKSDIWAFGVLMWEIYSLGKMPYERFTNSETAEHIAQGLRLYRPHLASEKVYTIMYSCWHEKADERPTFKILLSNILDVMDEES

[8] = target: T2, Tyrosine-protein kinase BTK (Homo sapiens, UniProt Q06187); assay: Reversible inhibition of FAM-labeled peptide binding to full-length human N-terminal GST-tagged BTK (2 to 659 residues) expressed in baculovirus infected Sf21 insect cells at preincubated for 10 mins followed by FAM-labeled peptide addition and measured by off-chip mobility shift assay
T2 sequence (Q06187 whole entry, the tested form may be a part): as the sequence (Q06187 whole entry C481S, the tested form may be a part) above, with S481C counted along it

[9] = Clearance in Sprague-Dawley rat at 2 mg/kg, iv by LC-MS/MS analysis; format: ADME, organism-based; conditions: in vivo; summary of the method: as §1
[10] = target: T2, Tyrosine-protein kinase BTK; assay: Reversible inhibition of sodium orthovanadate-stimulated BTK autophosphorylation at Tyr223 residues in human Ramos cells preincubated for 2 hrs followed by sodium orthovanadate addition and measured after 15 mins by Western blot analysis; format: cell-based
[11] = target: T3, Tyrosine-protein kinase ITK/TSK (Homo sapiens, UniProt Q08881); assay: Inhibition of recombinant human ITK (352 to 617 residues) using myelin basic protein as substrate measured after 40 mins in presence of [gamma33P]ATP by scintillation counting analysis
T3 sequence (Q08881 whole entry): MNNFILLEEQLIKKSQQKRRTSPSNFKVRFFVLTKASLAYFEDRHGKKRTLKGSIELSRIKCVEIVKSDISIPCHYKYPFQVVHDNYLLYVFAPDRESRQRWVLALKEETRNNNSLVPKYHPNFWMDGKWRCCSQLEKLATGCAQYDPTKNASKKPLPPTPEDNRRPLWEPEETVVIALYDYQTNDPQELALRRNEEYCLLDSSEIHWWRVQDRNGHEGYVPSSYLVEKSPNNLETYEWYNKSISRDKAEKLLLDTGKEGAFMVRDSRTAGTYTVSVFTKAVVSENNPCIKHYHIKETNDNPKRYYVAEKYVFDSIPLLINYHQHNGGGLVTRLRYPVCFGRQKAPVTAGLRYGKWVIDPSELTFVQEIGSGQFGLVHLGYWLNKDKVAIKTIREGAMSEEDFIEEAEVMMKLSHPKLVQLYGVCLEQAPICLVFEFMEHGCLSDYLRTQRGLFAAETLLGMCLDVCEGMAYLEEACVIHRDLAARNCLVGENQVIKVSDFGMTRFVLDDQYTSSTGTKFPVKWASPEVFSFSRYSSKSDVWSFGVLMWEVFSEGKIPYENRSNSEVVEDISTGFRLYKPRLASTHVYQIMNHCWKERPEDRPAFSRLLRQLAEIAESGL

[12] = system: Mus musculus; assay: Antiarthritic activity in complete freund's adjuvant-induced DBA/1 mouse arthritis model assessed as reduction in paw volume at 10 mg/kg, po qd administered starting from 29 day post-CFA challenge and measured on day 29, 33, 36, 40 and 43 by caliper method; format: functional, organism-based
Summary of the method: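 Male DBA/1 mice (18-20 g, 4-6 weeks) immunized intradermally at the tail base with bovine type II collagen in CFA on day 0, then challenged with collagen II in IFA on day 20. Randomized on day 29 and dosed orally once daily (n=6 per group) with vehicle as control. Paw thickness measured by caliper on days 29, 33, 36, 40 and 43. Mean ± SEM; Dunnett's test vs vehicle.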

[13] = target: Tyrosine-protein kinase Fyn (Homo sapiens, UniProt P06241); assay: Inhibition of human full-length recombinant FYN using KVEKIGEGTYGVVYK as substrate measured after 40 mins in presence of [gamma-33P]-ATP by scintillation counting analysis
Sequence of Tyrosine-protein kinase Fyn (P06241 whole entry): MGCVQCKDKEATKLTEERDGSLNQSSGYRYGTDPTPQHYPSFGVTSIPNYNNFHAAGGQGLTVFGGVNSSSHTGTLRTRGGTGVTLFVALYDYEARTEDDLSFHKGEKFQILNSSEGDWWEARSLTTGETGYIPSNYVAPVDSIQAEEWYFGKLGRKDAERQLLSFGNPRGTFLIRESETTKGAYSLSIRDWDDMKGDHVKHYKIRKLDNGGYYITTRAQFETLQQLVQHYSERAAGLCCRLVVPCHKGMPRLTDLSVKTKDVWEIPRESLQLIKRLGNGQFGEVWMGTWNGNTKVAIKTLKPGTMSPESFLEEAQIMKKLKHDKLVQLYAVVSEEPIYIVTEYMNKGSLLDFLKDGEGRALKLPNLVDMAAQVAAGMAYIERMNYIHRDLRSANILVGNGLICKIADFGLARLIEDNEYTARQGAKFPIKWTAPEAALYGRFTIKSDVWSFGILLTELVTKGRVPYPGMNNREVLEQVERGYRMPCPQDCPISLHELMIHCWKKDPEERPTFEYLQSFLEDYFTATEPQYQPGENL
Summary of the method: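 Started with Mg/ATP; 40 min at room temperature. Stopped with 0.5% phosphoric acid, spotted onto P30 filtermat, washed, scintillation counted. Mean of ≥3 assays in triplicate.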

[14] = Inhibition of recombinant mouse full-length BLK V421E mutant using poly(Glu, Tyr) 4:1 as substrate measured after 40 mins in presence of [gamma33P]ATP by scintillation counting analysis
Summary of the method: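 Radiometric assay with BLK in 50 mM Tris pH 7.5, 0.1 mM EGTA, 0.1 mM Na3VO4, 0.1% mercaptoethanol, 0.1 mg/mL poly(Glu,Tyr) 4:1, 10 mM Mg acetate and [γ-33P]-ATP. Started with Mg/ATP at room temperature; 40 min. Stopped with 0.5% phosphoric acid, filtermat-spotted, washed, scintillation counted. Mean of ≥3 assays in triplicate.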

[15] = Stability in monkey plasma assessed as parent compound remaining at 1 uM measured after 2 hrs by LC-MS/MS analysis; format: ADME, cell-free, Macaca mulatta; conditions: rhesus monkey, read-out: Stability; summary of the method: as §2

## COc1cc2cn[nH]c2cc1-c1ccc(F)c2c(N)c(C(N)=O)cnc12
[1]
  Vd: 2.1 L/kg
[2]
  remaining at 2 h, 1 µM: 88%
[3]
  pIC50: 6.64
[4]
  Ratio IC50: 31
[5]
  Activity: Non-Toxic
[6]
  pIC50: 6.04
[7]
  pIC50: 7.41
[8]
  pIC50: 8.28
[9]
  clearance: 20.8 mL/min/kg
[10]
  pEC50: 7.37
[11]
  pIC50: 6.51
[12]
  Activity: Active
[13]
  pIC50: 6.78
[14]
  pIC50: 6.82
[15]
  remaining at 2 h, 1 µM: 88%
